# Source: PubChem (several laboratories)
# An excerpt weighted towards active compounds, which were near 2.1% of everything screened.
# IEC-6 tox – counter-screen for KLF5 inhibitors: cytotoxicity in IEC-6 cells; IEC-6 cytotoxicity, luminescence viability; inhibition, % at 5 µM; hit rate 0.78% among 290,000; AID 1825; in the data active = inhibition above about 22%
# b-catenin transl – beta-catenin nuclear translocation modulation. HeLa beta-catenin nuclear translocation, immunofluorescence imaging. nuclear translocation activity, % at 5 µM. hit rate 0.3% among 190,000. AID 1665;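 active = nuclear translocation activity above 50% at 5 µM, with a well cell count of 50 or more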;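 also: per-cell ratio of nuclear to cytoplasmic median beta-catenin stain intensity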
#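 Read-out: Nuclear/cytoplasmic beta-catenin signal ratio, % activation | Assay system: Human HeLa cell line | Times: 24 h compound exposure at 37°C, 5% CO2 | Signal: Fluorescence imaging of beta-catenin antibody stain plus DAPI | Dosing: 5 µM primary, 0.02–20 µM confirmation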
# KLF5 inh – kruppel-like factor 5 inhibition; DLD-1 KLF5 promoter-luciferase reporter, luminescence; AID 1700; inhibition, % at 5 µM; hit rate 0.23% among 290,000;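 active = inhibition above a per-plate limit of that plate's mean compound inhibition plus 3 SD, cut at about 60% in these data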;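 also: higher means less KLF5 promoter-driven luciferase light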
# Ba/F3 V617F tox – reduce viability of Ba/F3 cells dependent on JAK2V617F. inhibition, % at 5.6 µM. AID 1446. hit rate 1.1% among 220,000. Ba/F3 EpoR-JAK2V617F viability, ATP luminescence;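 active = inhibition above the campaign mean plus 3 SD over all tested compounds, cut at about 24% in these data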;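 also: cytokine-independent growth of Ba/F3 cells driven by EpoR plus mutant JAK2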
# BaF3 tox – counter-screen for JAK2V617F inhibitors: parental Ba/F3 viability inhibitors; CellTiter-Glo ATP luminescence; hit rate 1.1% among 220,000; AID 1486; inhibition, % at 5.6 µM;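 active = inhibition above a per-campaign cutoff, the mean inhibition of all tested compounds plus 3 SD, cut at about 27% in these data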
# MT stabilizer – microtubule stabilizers in HeLa cells | HeLa tubulin immunostaining HCS, 24 h; share of cells brighter than vehicle mean+2SD | % tubulin-high responders, % at 10 µM | hit rate 0.83% among 200,000 | AID 2205;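 active = plate Z-score above 3 for both tubulin-high and condensed-nucleus cell shares, with cell loss under 80%, at 10 µM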;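 also: anti alpha tubulin signal scored within the nucleus-defined area of each cell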
# A number is an active result; i = inactive; nt = no result given.
SMILES,IEC-6 tox,b-catenin transl,KLF5 inh,Ba/F3 V617F tox,BaF3 tox,MT stabilizer
CCc1cc(=O)oc2cc(C)cc(OCC(=O)NC3CCN(Cc4ccccc4)CC3)c12,i,nt,i,nt,nt,nt
Cc1c(C(=O)C(=O)N2CC=C(c3ccccc3)CC2)c2ccccc2n1C,46.9,61.5,i,77.0,28.4,i
CCOC(=O)C1(Cc2ccccc2C(F)(F)F)CCN(CC(O)CO)CC1 (centres undefined),i,i,i,i,i,i
COc1ccc(-c2cc3nc(C)cc(N)n3n2)cc1,22,i,i,i,i,i
Cc1cccc(N(CC(=O)NCc2ccco2)C(=O)CCC(=O)Nc2nccs2)c1,i,i,i,i,i,i
CCOC(=O)c1ccccc1NS(=O)(=O)c1ccc(C)cc1,i,nt,i,i,i,26
C/C(=C1/SC(N2CCCC2)=NC1=O)c1ccc(Br)cc1,i,i,i,34,28,i
COc1ccccc1NC(=O)/C=C/c1ccc2c(c1)OCO2,i,i,i,i,i,19
CCOCC(=O)Nc1cccc(C(=O)OCC)c1,i,i,i,i,98,i
COc1cccc(N(C(=O)CNC(=O)c2ccco2)C(C(=O)NC2CCCC2)c2ccco2)c1 (centres undefined),i,nt,i,nt,nt,nt
CC1Sc2n(c3ccccc3[n+]2C)N=C1c1ccccc1 (centres undefined),i,i,i,98.9,74.5,i
CCOC(=O)N/N=C/c1cc(C)n(-c2cccc3ccccc23)c1C,i,i,i,i,i,21
COc1ccc(N2CCN(c3ncnc4c3[nH]c3ccccc34)CC2)cc1,i,i,i,i,i,i
CCOC(=O)c1ccc(Oc2cc(C)nc(SC)n2)cc1,i,i,i,i,i,44
CN1C(=O)c2ccc(NC(=O)C3CC3)cc2C1=O,i,nt,i,nt,nt,nt
OCCCNC(=S)Nc1ccc2nc(-c3ccccn3)c(-c3ccccn3)nc2c1,i,nt,i,85,71,i
COc1ccc(C(C)C)cc1S(=O)(=O)n1cnc(C)c1,i,nt,i,i,i,18
N#C/C(=C\c1ccc(N2CCOCC2)o1)c1ccccc1,i,i,i,i,30,i
Cc1nn(C)c(Cl)c1CN1CCC(CO)(CCOc2ccccc2)CC1,i,i,i,i,i,i
O=[N+]([O-])c1ccc(C[n+]2cc(-c3ccc(Cl)c(Cl)c3)n3c2CCCCC3)cc1,i,i,i,i,i,nt
O=C(Nc1ccc(S(=O)(=O)NC2CCCC2)cc1)c1cnccn1,i,nt,i,i,i,i
CCOC(=O)CNC(=O)Cn1cnc2c(nnn2-c2ccc(F)cc2)c1=O,i,i,i,i,95.8,i
COC(=O)c1c(-c2cccc3ccccc23)csc1NC(=O)Cc1ccc(OC)c(OC)c1,i,nt,i,i,i,52
CCOC(=O)c1c(CS(=O)(=O)c2ccccc2)n(C)c2cc(Br)c(O)cc12,i,nt,i,nt,nt,nt
CCN(CC)CCCN1C(=O)C(=O)/C(=C(/O)c2cnn(-c3ccccc3)c2C)C1c1ccncc1 (centres undefined),i,nt,i,i,i,i
SMILES,IEC-6 tox,b-catenin transl,KLF5 inh,Ba/F3 V617F tox,BaF3 tox,MT stabilizer
COC(=O)NC(=S)Nc1ccc(Oc2ccc(Cl)cc2Cl)c(Cl)c1,i,i,i,i,i,26
CCN1C/C(=C/c2cccc([N+](=O)[O-])c2)C(=O)/C(=C/c2cccc([N+](=O)[O-])c2)C1,i,i,i,i,i,41.7
COC(=O)c1ccc(C(=O)OC)c(NC(=S)N2CCN(C(=O)C3CCCO3)CC2)c1 (centres undefined),i,i,i,i,i,nt
Cc1cc(C)c(C#N)c(N2CCN(c3ccc(F)cc3)CC2)n1,i,nt,i,nt,nt,nt
COc1ccc(NC(=O)C(=O)NCCN2CCN(C(=O)c3ccco3)CC2)cc1,i,i,i,i,i,i
O=C(Nc1cc(S(=O)(=O)N2CCOCC2)ccc1N1CCOCC1)c1cccc(S(=O)(=O)N2CCCCC2)c1,i,i,i,i,i,nt
CCCOc1ccc(C2CC(=O)NC2=O)cc1 (centres undefined),i,i,i,i,i,i
CC[n+]1c(C)cc(C)n1-c1ccccc1,i,i,i,63,65,i
Cc1ccc(S(=O)(=O)NCc2ccncc2)cc1C,i,i,i,48.0,75.1,i
CC(=O)O[C@H]1C(=O)[C@@]2(C)[C@H]([C@H](OC(=O)c3ccccc3)[C@]3(O)C[C@H](OC(=O)[C@H](O)C(NC(=O)c4ccccc4)c4ccccc4)C(C)=C1C3(C)C)[C@]1(OC(C)=O)CO[C@@H]1C[C@@H]2O (some centres undefined),nt,69.1,nt,nt,nt,nt
CCOC(=O)C1CCN(Cc2ccc(O)c3ncccc23)CC1,i,i,i,82,50,i
Cc1cnc(NC(=O)CSc2nnc(N)s2)s1,i,i,i,i,i,i
CC(=O)[C@@]1(O)C(C)CC2C3C=C(C)C4=Cc5c(cnn5-c5ccccc5)C[C@]4(C)C3C(O)C[C@@]21C (some centres undefined),27,i,i,i,i,nt
Brc1cc(Br)cc(CN2CCSCC2)c1,i,i,i,i,i,nt
O=C(NS(=O)(=O)c1ccccc1)c1cccc(Br)c1,i,nt,i,nt,nt,nt
CN(c1nc2c(c(=O)n(C)c(=O)n2C)n1CC(=O)c1ccccc1)C1CCCCC1,i,i,i,i,i,i
O=C(CCNC(=O)C1CCN(S(=O)(=O)c2ccc(F)cc2)CC1)NCCc1ccc(Cl)cc1,i,nt,i,nt,nt,nt
N#CC1=C(SCC(=O)c2ccccc2)NC2=C(C(=O)CCC2)C1c1ccco1 (centres undefined),i,171,i,47,36,i
COc1ccc(S(=O)(=O)Cc2ccc(C(=O)N3CCN(c4cccc(C)c4)C(C)C3)o2)cc1 (centres undefined),i,nt,i,i,i,24
COc1cccc(Sc2ccccc2/C=N/NC(N)=O)c1,i,i,i,i,i,15
CC(=O)N1CCc2c(sc(NC(=O)Cc3ccc(F)cc3)c2C#N)C1,i,nt,i,nt,nt,nt
Cc1ccc2c(c1)-c1c(ssc1=S)C(C)(C)N2C(=O)c1ccco1,i,i,i,i,i,37
CC(C)CN1C(=O)NC(NC(=O)c2ccco2)(C(F)(F)F)C1=O (centres undefined),i,i,i,i,95,i
O=C(NCc1ccco1)c1sc(=S)n2c1[nH]c(=O)c1ccccc12,i,i,i,i,90.5,i
CN(Cc1ccccc1C#N)S(=O)(=O)c1cccs1,i,nt,i,nt,nt,nt
SMILES,IEC-6 tox,b-catenin transl,KLF5 inh,Ba/F3 V617F tox,BaF3 tox,MT stabilizer
CC(C)c1ccc(-n2c(-c3ccccc3)c[n+]3c2CCc2ccccc2-3)cc1,41,i,i,99,92,i
CC(C)CC(=O)N1CCN(Cc2ccc(C(F)(F)F)cc2)CC1,i,nt,i,nt,nt,nt
Cc1cc(/C=N/NC(=O)c2cc3ccccc3o2)c(C)n1C,i,nt,i,nt,nt,nt
COc1ccc2c(c1)c1ncnc(N3CCN(Cc4ccc5c(c4)OCO5)CC3)c1n2C,i,i,i,i,i,i
CCN(CC)S(=O)(=O)c1cccc(N=Nc2c(O)c3ccccc3oc2=O)c1,i,i,i,i,i,nt
COc1cccc(CC2(CO)CCN(Cc3cnc(N4CCOCC4)s3)CC2)c1,i,i,i,i,i,nt
